Screens from PubChem BioAssay.
procasp7 counter: counter-screen: procaspase-7 (human) activation; activation, % at 8.5 µM; hit rate 0.093% among 330,000; P55210; recombinant procaspase-7, Ac-DEVD-pNA absorbance 405 nm; D23A/D198A/D206A triple mutant, cannot self-cleave; scale: DMSO 0, 5 µM enzyme 100; AID 463210;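 active = percent activation above the screen-wide mean plus 3 SD, cut at about 25% in these data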
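Assay system: Uncleavable procaspase-7 mutant enzyme | Input: 2 µM procaspase-7 mutant as dispensed | Timing: 1 h compound preincubation, 2 h substrate cleavage, 25 °C | Repeats: One well per compound | Control set: DMSO wells as 0%, DMSO with 5 µM added PC-7 as 100% | Technique: Epi-absorbance of released pNA at 405 nm, two timepoints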
proKLK7 act: activates the human kallikrein-7 zymogen; P49862; purified proKLK7, EDANS-DABCYL substrate fluorescence; 100% is mature enzyme control, 0% vehicle; activation, % at 7 µM; hit rate 0.9% among 370,000; AID 652039;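 active = activation above the mean of all tested compounds plus 3 SD, computed per campaign excluding outliers beyond control limits, cut at about 13% in these data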
Target sequence (P49862 whole entry, looked up): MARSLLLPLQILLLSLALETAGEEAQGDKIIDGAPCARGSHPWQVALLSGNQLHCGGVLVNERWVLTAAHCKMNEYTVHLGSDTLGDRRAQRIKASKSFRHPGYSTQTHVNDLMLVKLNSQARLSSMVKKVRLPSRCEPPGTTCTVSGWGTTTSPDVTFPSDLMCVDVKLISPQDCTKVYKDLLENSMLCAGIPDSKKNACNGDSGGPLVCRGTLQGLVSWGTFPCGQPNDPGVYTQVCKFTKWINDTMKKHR
procasp3 activ: activators of human procaspase-3. P42574. hit rate 0.11% among 330,000. activation, % at 8.5 µM. recombinant procaspase-3 D3A, Ac-DEVD-pNA absorbance 405 nm;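 active = activation above the mean of all tested compounds plus 3 SD, cut at about 21% in these data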;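 note: 0% = DMSO alone and 100% = DMSO wells spiked with extra 5 µM PC-3 D3A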
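Assay system: Procaspase-3 D3A mutant, all three cleavage aspartates alanine. Buffer or medium: Zinc-free HEPES saline buffer with Triton X-100. Times: 1 h compound preincubation, 2 h substrate hydrolysis at 25 °C. Measured by: 405 nm absorbance of p-nitroaniline, reads at 0 and 120 min. Read-out basis: percent activation relative to control range. Replicates: singlicate.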
Neddylation inh: inhibitors of human cullin neddylation | P61081+Q13564 | TR-FRET cullin neddylation, biochemical | calls only at 25 µM | hit rate 0.58% among 360,000; in the data active = inhibition above about 36%
Neddyl conf: confirmation of human cullin neddylation inhibitors; AID 652217; hit rate 13% among 1,800; TR-FRET cullin neddylation biochemical assay; calls only at 25 µM; shares compounds with Neddylation inh; in the data active = inhibition above about 40%;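 note: neddylation substrate is the cullin 1 ring ligase complex with SKP2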
An asterisk follows results filed as active. Rows were chosen to be rich in hits. Some 1.6% of all compounds tested hit in one or more screens of this group.

Screening Cc1ccc(-c2nn(-c3ccccc3)cc2C2CC(c3cccs3)=NN2C(=O)CCC(=O)O)cc1 (stereo not given) returned procasp7 counter -31, proKLK7 act 1, procasp3 activ -3, Neddylation inh active and Neddyl conf inactive.
Screening COC(=O)c1ccc(-c2ccc(/C=N/NC(=O)CC3(C)OCCCO3)o2)cc1 returned procasp7 counter 7, proKLK7 act 1, procasp3 activ -6, Neddylation inh active and Neddyl conf inactive.
O=S1(=O)Nc2c(ccc3cccnc23)-c2ccccc21 was read as procasp7 counter -1, procasp3 activ -7 and Neddylation inh active.
`CSc1ccccc1NC(=S)N/N=C/c1cccn1Cc1cccc(C)c1` gave procasp7 counter -3, proKLK7 act 0, procasp3 activ -1 and Neddylation inh inactive.
`Nc1ccc(-c2cc3ccccc3c(=O)o2)cc1` gave procasp7 counter -1, proKLK7 act -1, procasp3 activ 0, Neddylation inh active and Neddyl conf inactive.
CSc1nc2n(n1)C(c1cccs1)C1=C(CCCC1=O)N2 (stereo not given) was read as procasp7 counter 1, proKLK7 act -20, procasp3 activ 1, Neddylation inh active and Neddyl conf inactive.
`CCCCC(=O)N(Cc1ccccc1)c1ccccc1C(=O)Nc1cc(OC)ccc1OC` gave proKLK7 act 0.
Screening COc1cc(NC(C)=O)ccc1-c1cc2ccccc2oc1=O returned procasp7 counter 6, proKLK7 act -1, procasp3 activ 0, Neddylation inh active and Neddyl conf inactive.
For CCOC(=O)c1cn2nc(Oc3cccc(F)c3)ccc2n1 the results were procasp7 counter 2, proKLK7 act 1, procasp3 activ 9, Neddylation inh active and Neddyl conf inactive.
O=C(COC(=O)c1ccc(Cl)nc1)NCCc1ccc(F)cc1 was read as procasp7 counter 18, proKLK7 act 0, procasp3 activ -1 and Neddylation inh inactive.
Screening C[C@]12c3[nH]c4cc(-c5ccco5)ccc4c3CCN1C(=O)[C@@H](CC(=O)NCCc1ccccn1)C[C@@H]2C(=O)N1CCCCC1 returned procasp7 counter -27, proKLK7 act 178* and procasp3 activ -9.
For COc1ccc(/C=C/C(O)=C2/C(=O)N(C)C3(C)CC2c2ccccc2O3)cc1 (stereo not given) the results were procasp7 counter -9, proKLK7 act 0, procasp3 activ 14 and Neddylation inh inactive.
For COc1ccc(/C(C)=N/NC(=O)Cc2cc(=O)[nH][nH]2)cc1OC the results were proKLK7 act 0.
For COc1ccc(-n2c(SCC(=O)C(C)(C)C)nc3c(sc(=S)n3-c3ccccc3)c2=O)c(OC)c1 the results were procasp7 counter -21, proKLK7 act 0, procasp3 activ -6 and Neddylation inh inactive.
Cc1ccc2[nH]c3c(=O)n(N)c(C)nc3c2c1 was read as procasp7 counter 8, proKLK7 act 0, procasp3 activ 4, Neddylation inh active and Neddyl conf active.
Screening NCCN1CCN(S(=O)(=O)c2ccc3c(c2)CCN3C(=O)C2CCC2)CC1 returned proKLK7 act 0.
`Cc1cc(=O)oc2cc(NC(=S)NNC(=O)c3c(Cl)cnn3C)ccc12` gave procasp7 counter -4, proKLK7 act 7, procasp3 activ 0, Neddylation inh active and Neddyl conf inactive.
Screening O=C(O)c1ccc(-c2nc(-c3ccc(Cl)cc3)cs2)cc1 returned proKLK7 act 0 and Neddylation inh inactive.
Screening Cc1c(C)c2cc(Cl)c(O)c(CN3CCCCC3)c2oc1=O returned procasp7 counter 5 and procasp3 activ -1.
O=C(Nc1ccc(-n2cnnn2)cc1)c1cn2ccccc2n1 was read as procasp7 counter 7, procasp3 activ -4, Neddylation inh active and Neddyl conf inactive.
Screening O=C(COc1ccccc1F)N1N=C(c2cccs2)CC1c1ccco1 (stereo not given) returned proKLK7 act 0, Neddylation inh active and Neddyl conf inactive.
